Laboratory results taken from ChEMBL document CHEMBL1144541, “Antinociceptive and antiinflammatory activities and QSAR studies on 2-substituted-4,5-diphenyl-1H-imidazoles” (2007).

Columns and labels:
Type in all cases: functional
[1] = system: Mus musculus; assay: Antinociceptive activity in ip dosed Swiss albino mouse assessed as latency time after 30 mins by hot plate method
How it was run: (§1)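 Swiss albino mice (20–25 g) were housed 7 days at 30 ± 1 °C before testing, in groups of six. Compounds were given ip at 9.5–12.58 mg/kg as a 0.2% Tween suspension. Mice were placed on a 55 ± 0.5 °C hot plate before dosing and at 15, 30, 60 and 120 min after dosing, with a 15 s cut-off. Significance was assessed by Student's t test.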

[2] = system: Mus musculus; assay: Antinociceptive activity in ip dosed Swiss albino mouse assessed as latency time after 15 mins by hot plate method; how it was run: as §1
[3] = system: Mus musculus; assay: Antinociceptive activity in ip dosed Swiss albino mouse assessed as latency time after 120 mins by hot plate method; how it was run: as §1
[4] = system: Mus musculus; assay: Antinociceptive activity in ip dosed Swiss albino mouse assessed as latency time after 60 mins by hot plate method; how it was run: as §1
[5] = system: Mus musculus; assay: Antinociceptive activity in ip dosed Swiss albino mouse assessed as latency time by tail flick method
How it was run: (§2)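 Swiss albino mice (20–25 g) received compounds ip at 9.5–12.58 mg/kg in 0.2% Tween suspension. Tail-flick latency to radiant heat was measured, with stimulus intensity set to give a 3–4 s baseline. Readings were taken just before injection and at 15, 30, 60 and 120 min after. Significance was assessed by Student's t test.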

[6] = system: Mus musculus; assay: Antinociceptive activity in ip dosed Swiss albino mouse assessed as latency time after 15 mins by tail flick method; how it was run: as §2
[7] = system: Mus musculus; assay: Antinociceptive activity in ip dosed Swiss albino mouse assessed as latency time after 120 mins by tail flick method; how it was run: as §2
[8] = system: Rattus norvegicus; assay: Antiinflammatory activity assessed as reduction of carrageenan-induced paw volume in intraperitoneally dosed Wistar rat after 3 hrs; design: scale not given: the % may be the effect or the level left
How it was run: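 Wistar rats of either sex (120–150 g) were dosed ip with compounds at 9.5–12.58 mg/kg in 0.2% Tween suspension. After 1 h, 0.05 ml of 1.0% w/v carrageenan in 0.9% NaCl was injected into the left hind paw. Paw volume was measured by mercury-displacement plethysmometry before injection and at 1, 2 and 3 h. Percent inhibition of the 3 h swelling was calculated.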

[9] = system: Mus musculus; assay: Antinociceptive activity in ip dosed Swiss albino mouse assessed as latency time after 60 mins by tail flick method; how it was run: as §2
[10] = system: Rattus norvegicus; assay: Antiinflammatory activity assessed as reduction of carrageenan-induced paw volume in Wistar rat at 10 mg/kg, ip after 3 hrs; conditions: route intraperitoneal
[11] = system: Mus musculus; assay: Antinociceptive activity in ip dosed Swiss albino mouse assessed as latency time by hot plate method; how it was run: as §1
[12] = system: Mus musculus; assay: Antinociceptive activity in ip dosed Swiss albino mouse assessed as latency time after 30 mins by tail flick method; how it was run: as §2

Compound | Activity [1] | Activity [2] | Activity [3] | Activity [4] | Activity [5] | Activity [6] | Activity [7] | Activity [8] | Activity [9] | inhibition in vivo at 10 mg/kg [10] | Activity [11] | Activity [12]
C(=C\c1nc(-c2ccccc2)c(-c2ccccc2)[nH]1)/c1ccccc1 | 5.58 s | 5.17 s | 6.12 s | 5.94 s | 4.16 s | 4.28 s | 4.75 s | 55.82% | 4.68 s | 55.8% | 4.67 s | 
COc1ccc2c(c1)c(CC(=O)O)c(C)n2C(=O)c1ccc(Cl)cc1 [INDOMETHACIN] |  |  |  |  |  |  |  |  |  | 95.3% |  | 
COc1ccc(-c2nc(-c3ccccc3)c(-c3ccccc3)[nH]2)cc1 | 7.89 s | 5.02 s | 10.87 s | 9.67 s | 4.58 s | 4.98 s | 10.83 s | 86.05% | 9.17 s | 86% | 4.87 s | 7.45 s
Cc1nc(-c2ccccc2)c(-c2ccccc2)[nH]1 | 5.33 s | 5.1 s | 5.52 s | 5.47 s | 4.12 s | 4.17 s | 4.35 s | 25.59% | 4.35 s |  | 4.65 s | 4.28 s
Clc1cccc(-c2nc(-c3ccccc3)c(-c3ccccc3)[nH]2)c1 | 6.18 s | 5.14 s | 8.91 s | 7.78 s | 4.12 s | 4.12 s | 8.18 s | 55.82% | 6.89 s |  | 4.68 s | 4.98 s
